RGS4 inh – RGS4 inhibitors, primary screen, cell-based, HEK293 M3R inducible RGS4, calcium flux. Fluo-4 calcium flux; hits give high values; triggered by carbachol at its EC20. hit rate 0.45% among 310,000. B-score at 10 µM. AID 463165, 2010;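 active means B-score, a plate-corrected calcium signal, over three deviations above library mean, with baseline fluorescence within five deviations of library mean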;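 further: RGS4 expression induced by doxycycline in cells with stable M3 receptor; B-score is computed from the integrated fluorescence ratio over baseline after carbachol; higher B-score means a larger calcium signal and so more RGS4 inhibition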
Target sequence (P49798 whole entry, looked up): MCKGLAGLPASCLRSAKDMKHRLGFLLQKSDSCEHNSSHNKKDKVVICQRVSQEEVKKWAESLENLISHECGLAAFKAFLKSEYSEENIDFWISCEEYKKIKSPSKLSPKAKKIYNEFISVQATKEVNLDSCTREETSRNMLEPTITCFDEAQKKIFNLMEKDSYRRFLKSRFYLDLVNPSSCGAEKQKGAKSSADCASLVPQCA
MrgX1 antag – antagonists of human MrgX1 receptor, primary screen, HEK293 cells, Fluo-4 calcium flux; Mas-related G-protein coupled receptor member X1 (Homo sapiens), Q96LB2; BAM8-22 antagonism; hits give low values; B-score at 10 µM; hit rate 1.3% among 310,000;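 active means calcium-response B-score plate-corrected more than 3 library SD below zero, starting fluorescence within 5 deviations, no agonist response on first addition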;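 further: peak minus trough fluorescence over baseline after final BAM8-22 challenge near maximal dose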
Target sequence (Q96LB2 whole entry, looked up): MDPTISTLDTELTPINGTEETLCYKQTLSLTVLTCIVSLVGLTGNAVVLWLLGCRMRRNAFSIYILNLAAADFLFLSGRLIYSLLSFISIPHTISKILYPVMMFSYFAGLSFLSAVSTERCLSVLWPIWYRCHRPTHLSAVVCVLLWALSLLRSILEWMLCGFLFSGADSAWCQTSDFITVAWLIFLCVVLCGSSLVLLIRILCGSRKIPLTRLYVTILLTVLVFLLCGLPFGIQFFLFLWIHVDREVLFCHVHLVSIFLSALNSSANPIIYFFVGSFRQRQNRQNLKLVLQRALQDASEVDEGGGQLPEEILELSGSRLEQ
RGS4 pot – RGS4 potentiators or activators, primary screen, cell-based, HEK293 M3R inducible RGS4, calcium flux | B-score at 10 µM | AID 463111, 2010 | hit rate 0.92% among 310,000 | carbachol calcium flux Fluo4; hits give low values;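 active means B-score of the integrated calcium signal more than 4 SD below the library mean, with starting fluorescence not abnormally high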;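 further: negative B-score means reduced calcium response which marks RGS4 activation or potentiation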
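Assay system: HEK293 FlpIn-TREx cells, stable M3R, doxycycline-inducible RGS4 / Probe or stimulus: carbachol, ECmax concentration / Times: overnight RGS4 induction, 30 min dye load 37 °C, 20 min compound RT / Signal: kinetic calcium fluorescence imaging with Fluo4-AM dye, 2 µM / Measure: Agonist-evoked peak-minus-minimum fluorescence over baseline, integrated ratio, B score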
MrgX1 ag – agonists of human MrgX1 receptor, primary screen, HEK293 cells, Fluo-4 calcium flux; AID 588627, 2011; hit rate 0.44% among 310,000; B-score at 10 µM; Fluo-4 calcium fluorescence, agonist mode; hits give high values; Mas-related G-protein coupled receptor member X1 (Homo sapiens), Q96LB2;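 active means calcium response B-score plate-corrected fluorescence ratio at least 3 library SD, with starting fluorescence B-score inside 5 SD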
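Material – MrgX1-expressing HEK293 cells · Input – 15,000 cells seeded per well · Dosing – compound as first of three additions · Times – overnight seeding, then 1 h dark dye loading · Measured by – kinetic Fluo-4 NW fluorescence of intracellular calcium · Read-out – B-scored fluorescence response ratio · Benchmarks – positive and negative control wells on each plate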
MrgX1 PAM – positive allosteric modulators of MrgX1, primary screen, HEK293 cells, Fluo-4 calcium flux. FDSS; hits give high values. Mas-related G-protein coupled receptor member X1 (Homo sapiens), Q96LB2. hit rate 0.63% among 310,000. B-score at 10 µM;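 active means plate-corrected calcium response at least 3 library SD above typical, normal starting fluorescence, not activating the receptor alone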;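 further: compound read alongside a low EC10 to EC30 dose of BAM8-22 agonist; peak minus trough fluorescence over baseline measured at the second addition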
MrgX1 PAM conf – MrgX1 positive allosteric modulators, duplicate retest, confirmation, HEK293 cells, Fluo-4 calcium flux. hit rate 13% among 1,200. shares compounds with MrgX1 PAM. Fluo-4 calcium fluorescence, FDSS. activation (ratio percentage), % at 10 µM. AID 602413, 2012;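 active means ratio at least 3 SD above the weak peptide control, stable starting fluorescence, no direct agonism earlier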;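 further: compound followed by low BAM8-22 agonist challenge near EC20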
HEK293 Ca flux – nonspecific calcium signal in parental HEK293, confirmation, counter-screen for MrgX1 antagonist project, parental HEK293 cells, Fluo-4 calcium flux. shares compounds with MrgX1 antag. fluorescence ratio F(max-min)/F0 at 10 µM. AID 624111, 2012. hit rate 2% among 4,000. Fluo-4 calcium fluorescence, FDSS;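 active means duplicate-averaged calcium fluorescence ratio at least three times the standard deviation of buffer wells, a nonspecific response in parental cells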
HEK293 Ca counter – calcium response in parental HEK293 cells, primary screen, counter-screen for MrgX1 allosteric activator project, cell-based, Fluo-4 calcium flux, duplicate; hit rate 0.4% among 4,000; shares compounds with MrgX1 antag; AID 624114, 2012; fluorescence ratio F(max-min)/F0 at 10 µM; Fluo-4 fluorescence ratio; hits give high values;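 active means calcium fluorescence ratio, averaged over duplicates, at least 3 SD of the buffer-well ratio, meaning a nonspecific response in receptor-free cells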;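 further: untransfected parental HEK293 lacking MrgX1 used as counterscreen for MrgX1 allosteric activators; fluorescence change taken during the second addition on a kinetic imager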
HEK293 Ca cntr2 – calcium response in parental HEK293 cells, primary screen, counter-screen for MrgX1 agonist project, cell-based, Fluo-4 calcium flux, duplicate, agonist mode | shares compounds with MrgX1 antag | Fluo-4 calcium fluorescence (FDSS); hits give high values | fluorescence ratio F(max-min)/F0 at 10 µM | hit rate 8.7% among 4,000 | AID 624115, 2012;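 active means calcium fluorescence ratio at least three times the spread of buffer wells, meaning a non-specific response in parental cells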
* hit, by the source's call; i = inactive; nt = no result shown. A selection: hits, their analogues and other compounds. The true share with any hit is near 3.5%.

SMILES	RGS4 inh	MrgX1 antag	RGS4 pot	MrgX1 ag	MrgX1 PAM	MrgX1 PAM conf	HEK293 Ca flux	HEK293 Ca counter	HEK293 Ca cntr2
C/C(=N/OCC(=O)Nc1ccc(C)cc1C)c1cccs1	i	i	i	i	27*	3.9%*	i	i	i
COc1ccc(Nc2nc(C)c3ccccc3n2)cc1	i	i	i	i	15*	i	i	i	i
COCCNS(=O)(=O)c1ccc(SC)cc1	i	i	i	i	i	nt	nt	nt	nt
Clc1cccc2c1Sc1ccccc1CC2N1CCNCC1 (stereo not given)	i	i	i	i	14*	i	i	i	i
Cc1n[nH]c(C)c1Cc1c(F)cccc1Cl	i	i	i	i	25*	16%*	i	i	i
CNC(=S)NCCc1cc2c(OC)ccc(OC)c2[nH]c1=O	i	i	i	i	i	nt	nt	nt	nt
CC1(C)C2CCC(C2)C1(C)NC(=O)CN1CCCC1 (stereo not given)	i	i	i	i	i	nt	nt	nt	nt
COc1ccc(Nc2nc3ccccc3n3nnnc23)cc1	i	i	i	i	13*	i	i	i	i
O=C(C1CCCO1)N1CCN(S(=O)(=O)c2ccc(Cl)cc2)CC1 (stereo not given)	i	i	i	i	15*	i	i	i	i
O=C(CN(C(=O)CNC(=O)c1cccs1)c1ccccc1)NC1CCCCC1	i	i	i	i	37*	i	i	i	i
CN(C)CCCNc1ccc(-c2cc(Nc3cccc(Cl)c3)ncn2)cn1	i	i	i	i	7.8*	i	i	i	i
O=C(NCCNC(=O)c1ccc(-c2ccc(Cl)c(Cl)c2)o1)c1cnccn1	i	i	i	i	7.2*	i	i	i	i
Cc1ccc(-n2c(COc3ccccc3)n[nH]c2=S)cc1	i	i	i	i	8*	i	i	i	i
COc1ccccc1CNCc1cccc(Oc2ccccc2)c1	i	i	i	i	i	nt	nt	nt	nt
CC(C)(C)NC(=O)CN(Cc1ccco1)C(=O)CCC(=O)Nc1nccs1	i	i	i	i	i	nt	nt	nt	nt
CCC(C)(C)n1nnnc1C(C(C)C)N1CCSCC1 (stereo not given)	i	i	i	i	i	nt	nt	nt	nt
CC(=O)N1CCc2cc(S(=O)(=O)NCCC3=CCCCC3)ccc21	i	i	i	i	i	nt	nt	nt	nt
O=C(CN(Cc1ccco1)C(=O)CNS(=O)(=O)c1ccc(F)cc1)NCc1ccccc1	i	i	i	i	i	nt	nt	nt	nt
CCOC(=O)c1c(-c2ccsc2)csc1N	i	i	i	i	8.6*	i	i	i	i
O=C(Nc1cccc(Cl)c1)c1cc(-c2ccco2)on1	i	i	i	i	8*	i	i	i	i
COc1ccccc1CC(=O)Nc1nc(-c2ccc(F)c(F)c2)cs1	i	i	i	i	i	nt	nt	nt	nt
CSCCC(NS(=O)(=O)c1ccc(Cl)cc1)C(=O)O (stereo not given)	i	i	i	i	11*	i	i	i	i
CC(OC(=O)CC1CCCC1)C(=O)Nc1ccc(S(N)(=O)=O)cc1 (stereo not given)	i	i	i	i	i	nt	nt	nt	nt
O=C(CNC(=O)c1ccc(Cl)cc1)c1ccc(Br)cc1	i	i	i	i	i	nt	nt	nt	nt
O=C(CSc1nnc(CNC(=O)c2ccccc2F)o1)NC1CCCCC1	i	i	i	i	6.5*	i	i	i	i
SMILES	RGS4 inh	MrgX1 antag	RGS4 pot	MrgX1 ag	MrgX1 PAM	MrgX1 PAM conf	HEK293 Ca flux	HEK293 Ca counter	HEK293 Ca cntr2
CCN(CC)S(=O)(=O)c1cc(C)c(C)cc1Br	i	i	i	i	i	nt	nt	nt	nt
O=C(Nc1ccc(Br)cc1)Nc1ccccc1F	i	i	i	i	i	nt	nt	nt	nt
CN(C)CCN(Cc1ccccc1)S(=O)(=O)c1ccc(-c2ccc(=O)[nH]n2)s1	i	i	i	i	6.6*	i	i	i	i
Cc1ccc(OCCC(=O)OC(C)C(=O)Nc2c(C)n(C)n(-c3ccccc3)c2=O)cc1 (stereo not given)	i	i	i	i	i	nt	nt	nt	nt
COc1cccc(C(=O)Nc2nnc(-c3ccc(Cl)cc3)o2)c1	i	i	i	i	8.4*	i	i	i	i
COc1ccc(C)cc1NC(=O)C(C)N(c1ccc(C)cc1)S(C)(=O)=O (stereo not given)	i	i	i	i	7.6*	i	i	i	i
CCN(CC)CCNC(=O)c1cc([N+](=O)[O-])c(N(C)C)cc1OC	i	i	i	i	i	nt	nt	nt	nt
C=CCNC(=O)c1ccncc1	i	i	i	i	i	nt	nt	nt	nt
Cc1ccccc1Nc1nc(N)nc(CSc2nc3ccccc3s2)n1	i	i	i	i	8.8*	i	i	i	i
O=[N+]([O-])CC(c1ccccc1)c1c[nH]c2ccccc12 (stereo not given)	i	i	i	i	i	nt	nt	nt	nt
COc1ccc(/C(C)=N/Nc2ccc(C(=O)O)cc2)c(OC)c1	i	i	i	i	i	nt	nt	nt	nt
CCOC(=O)c1c(-c2ccc(C)s2)csc1N	i	i	i	i	9.1*	i	i	i	i

Assay outcomes deposited in PubChem by Johns Hopkins Ion Channel Center.
